Compound activity: PubChem, The Scripps Research Institute Molecular Screening Center
CHRM4 antagonist: blocks acetylcholine activation of human M4 receptor | 360,000 tested, 0.73% active | AID 624125 | inhibition, % at 3 µM | CHO-hM4 cells, ACh EC80, Fluo-8 calcium fluorescence | P08173;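 active means inhibition above its plate's cutoff, the mean inhibition of sample wells plus 3 SD, cut at about 27% in these data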
CHRM4 agonist: agonists of human muscarinic M4 receptor (CHRM4); activation, % at 3 µM; 360,000 tested, 0.14% active; CHO-K1 hM4/Gqi5, Fluo-8 calcium fluorescence; vehicle 0%, full acetylcholine response 100%; AID 624127; P08173;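 active means activation above the run mean over all test wells plus 3 SD, cut at about 32% in these data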;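 further: peak over basal fluorescence ratio per well then scaled between controls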
M5 antag: blocks acetylcholine activation of human M5 receptor. P08912. CHO-hM5 cells, Fluo-8 calcium fluorescence, ACh EC80. inhibition, % at 3 µM. 360,000 tested, 0.59% active. AID 624040;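 active means inhibition above a per-plate cutoff, the mean of that plate's test compounds plus 3 SD, cut at about 27% in these data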
Target sequence (P08912 whole entry, looked up): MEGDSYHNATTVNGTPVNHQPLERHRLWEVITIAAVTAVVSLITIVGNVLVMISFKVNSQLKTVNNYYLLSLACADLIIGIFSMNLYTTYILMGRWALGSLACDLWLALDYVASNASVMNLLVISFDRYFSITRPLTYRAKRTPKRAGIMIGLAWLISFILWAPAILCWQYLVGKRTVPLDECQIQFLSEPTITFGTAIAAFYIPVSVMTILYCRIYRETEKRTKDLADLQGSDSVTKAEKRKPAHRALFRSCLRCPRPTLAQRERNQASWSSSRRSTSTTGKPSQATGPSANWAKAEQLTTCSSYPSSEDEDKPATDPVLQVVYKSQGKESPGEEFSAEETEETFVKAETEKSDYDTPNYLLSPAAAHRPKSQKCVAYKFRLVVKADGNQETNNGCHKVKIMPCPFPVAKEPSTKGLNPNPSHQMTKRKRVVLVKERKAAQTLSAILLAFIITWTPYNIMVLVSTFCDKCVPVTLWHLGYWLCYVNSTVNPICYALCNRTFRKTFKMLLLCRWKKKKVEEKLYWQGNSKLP
CHRM5 PAM: positive allosteric modulators of human muscarinic M5 receptor | AID 624038 | CHO-K1 hM5, Fluo-8 calcium, ACh EC20 PAM; 0% = ACh EC20, 100% = ACh EC100 | activation, % at 3 µM | 360,000 tested, 0.3% active | P08912;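 active means activation above the run cutoff, the mean activation of all test compounds plus 3 SD, cut at about 18% in these data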
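Assay system – human M5 receptor in CHO-K1 cells · Read-out – % activation, ACh-normalized · Technique – Fluo-8 calcium fluorescence · Dosing – single-point, 3 µM nominal · Incubation – Fluo-8 loading 80 min at 37 °C plus 30 min room temperature · Repeats – singlicate, one well per test compound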
CHRM4 PAM: positive allosteric modulators of human muscarinic M4 receptor | P08173 | 360,000 tested, 0.4% active | activation, % at 3 µM | CHO-K1 hM4/Gqi5, Fluo-8 calcium fluorescence, ACh EC20; 0% = ACh EC20, 100% = maximal ACh;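 active means activation above its plate's cutoff, the mean activation of sample wells plus 3 SD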
CHRM5 agonist: agonists of human muscarinic M5 receptor (CHRM5) | P08912 | CHO-K1 hM5 cells, Fluo-8 calcium fluorescence; 0% DMSO wells, 100% maximal acetylcholine response | activation, % at 3 µM | 360,000 tested, 0.19% active | AID 624037;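 active means activation above the run's mean over test compounds plus 3 SD, cut at about 23% in these data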;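 further: signal is peak over basal fluorescence ratio across the kinetic read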
Large screens that a line does not name were inactive. Only some compounds are listed: those with a hit (about 1.8% of all), similar ones and a draw of the others.

c1ccc(CCCN2CCOCC2)cc1	CHRM4 PAM 17
COC(=O)CCCC1=CC2=CC(=O)C(C)(OC(=O)c3cccs3)C(=O)C2=CN1Cc1ccccc1 (configuration not stated)	none
O=C(CCc1ccccc1)NC(NC(=S)Nc1cccc(Cl)c1)C(Cl)(Cl)Cl (configuration not stated)	M5 antag 34.2
Cc1ccc(CSCC(=O)Nc2ccccc2C(=O)O)cc1	CHRM4 PAM 15
S=C(c1ccc(-c2ccc(Cl)cc2Cl)o1)N1CCCC1	CHRM5 PAM 22.1
CCc1nc2ccccc2c(C(=O)OCC(=O)Nc2cccc(S(=O)(=O)N3CCOCC3)c2)c1C	CHRM4 antagonist 30
Nc1cc(=O)[nH]c(SCCOc2ccccc2)n1	M5 antag 27.0
C[C@H](O)[C@@H]1CN2CCc3c([nH]c4ccccc34)[C@@H]2C[C@@H]1N(C)C(=O)c1ccco1	none
COc1cc(C(=O)C(=O)c2ccc(OC)c(OC)c2)ccc1O	none
COc1cc(F)ccc1S(=O)(=O)N1CCN(C23CC4CC(CC(C4)C2)C3)CC1	none
COc1ccc(N2C(=O)c3cccc4cccc(c34)C2=O)cc1	none
Cc1ccc(-c2csc(N/N=C/c3ccco3)n2)cc1	none
COc1ccc(S(=O)(=O)N2CCCC2)cc1NC(=O)c1ccccc1F	none
c1ccc(OCc2ccc(CCCN3CCOCC3)cc2)cc1	none
Cc1cc(C(=O)N/N=C/c2c(C)[nH]n(-c3ccccc3)c2=O)n[nH]1	CHRM5 PAM 18.9
C#CCN(C(=O)C1CCC(=O)N(CCc2cccc(F)c2)C1)C1CCCCC1 (configuration not stated)	none
NCCc1nnc(SCc2ccccc2Cl)o1	none
CCCN1C(=O)/C(=C/c2ccc(OCC(=O)OCC)cc2)NC1=S	none
Cn1nccc1C(=O)Nc1cccc(S(=O)(=O)N2CCOCC2)c1	CHRM4 PAM 22
Cc1cc(N2CCCCC2)nc(NCc2ccccc2)n1	CHRM4 agonist 37, CHRM5 agonist 33
CCOC(=O)c1oc2ccccc2c1NC(=O)C(C)(C)C	none
O=[N+]([O-])c1ccccc1OCCCOc1cccc2cccnc12	none
Cc1cc(C)c(C#N)c(SCC(=O)c2ccccc2)n1	CHRM4 PAM 26.0
Cc1cccc(-n2cnc3sc(C)c(C)c3c2=O)c1	M5 antag 35.0
CC1C(=O)N(Cc2cn(CCC3OCCCO3)nn2)CCS(=O)(=O)N1Cc1ccc(-c2ccc(F)cc2)cc1 (configuration not stated)	none
Cc1nn(CC(=O)NCc2ccccc2)c(C)c1[N+](=O)[O-]	none
COc1ccc2[nH]c3c(NCCC4=CCCCC4)ncnc3c2c1	M5 antag 32
CCOC(=O)[C@H]1[C@H]2COc3ccc(OC)cc3[C@@H]2N2C(=O)CN(Cc3ccc(F)cc3)C(=O)[C@@]12C	CHRM4 antagonist 42
Clc1ccc(-c2nnc3c4ccccc4nc(N4CCOCC4)n23)cc1Cl	none
Cc1[nH]n(-c2ccccc2)c(=O)c1/C=N/NC(=O)c1ccc(O)cc1O	none
O=C(Cn1nnc(-c2ccc([N+](=O)[O-])cc2)n1)NNC(=O)c1ccccc1	M5 antag 31
CC12C=CC(=O)C=C1CCC1C2C(O)CC2(C)C1CCC2(O)C(=O)CO (configuration not stated)	CHRM4 antagonist 88
CCCN1CCN(CC(O)COC(c2ccc(OC)cc2)c2ccc(OC)cc2)CC1 (configuration not stated)	none
Cc1ccc2c(c1)N(S(=O)(=O)c1ccc(F)cc1)C(C(C)(C)C)CO2 (configuration not stated)	none
Cc1cccc(C(=O)NC(=S)NNC(=O)c2ccccc2Cl)c1	CHRM4 agonist 39.8, CHRM5 agonist 46.0
CCCNC(=O)C1(C)CCCN(Cc2ccc(-c3ccccc3)cc2)C1 (configuration not stated)	none
Cc1cc(C)nc(Nc2ncc(O)n2-c2ccccc2)n1	none
NC(=O)CCN1CCN(CCOC2Cc3cc(Cl)ccc3Sc3ccccc32)CC1 (configuration not stated)	M5 antag 28
